Reference: ChEMBL document CHEMBL4513216, “Probing the Open Global Health Chemical Diversity Library for Multistage-Active Starting Points for Next-Generation Antimalarials” (ACS Infect Dis, 2020)

experiment: Toxicity liver stage against HepG2, at 10uM; type: cell-based; design: test concentration 10 uM, cell line HepG2-A16-CD81EGFP; conditions: human, HepG2-A16-CD81EGFP cells; read-out: INHIBITION
Summary of the method: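 Uninfected HepG2-A16-CD81EGFP cells, 3 × 10^3 per well, 1536-well, plated on prespotted compound at 10 μM final, parasite-free screening media added to match infected plates; puromycin 10 μM positive, DMSO 0.5% negative; run in parallel with 48 h PbLuc assay at 37 °C, 5% CO2; viability by CellTiter-Glo luminescence, normalized to controls.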

Row | SMILES | cytotoxicity at 10 µM [%]
1 | COc1cccc(OCCNCc2ccccc2)c1 | 10.7
2 | COCCN1C(=O)CO[C@H]2CN(CCCc3ccccc3)C[C@H]21 | 52.8
3 | CCC(C)[C@H](NC(=O)c1ccc(F)cc1-n1cnnn1)C(=O)OC (some centres undefined) | 5.55
4 | COc1ccc(-c2n[nH]c(C)c2CC(=O)N2CCOCC2)cc1 | -14.2
5 | Cc1nnc(C2CCN(C(=O)c3ccc4nccnc4c3)CC2)s1 | 5.05
6 | O=C(Cc1ccccc1Cl)Nc1cnn(C2CCOC2)c1 (centres undefined) | 2.63
7 | CC(=O)N1CCC2(CCN(CC3CCCCC3)C2)CC1 | 2.05
8 | CN(C)CCN1C(=O)CCC12CCCN(C(=O)CC1CC1)CC2 (centres undefined) | -1.48
9 | O=C(C1CCOC1)N1CCc2ncnc(NC3CCC3)c2CC1 (centres undefined) | -151
10 | c1ccc(COC[C@H]2CC[C@H]3[C@H](CCN3Cc3ccco3)O2)nc1 | -144
11 | COCCNCc1ccc(OCC(=O)NC(C)(C)C)cc1 | -8.08
12 | COCC(=O)NC(Cc1cc(N(C)C)nc(C2CC2)n1)c1ccccc1 (centres undefined) | 3.03
13 | C=Cn1ncc(CN2C[C@@H]3CCCN3C[C@H]2Cc2ccccc2)c1C | -18.5
14 | CCc1cc(O)nc(C2CCCN2C(=O)c2cc(CC)on2)n1 (centres undefined) | -12.6
15 | NC(=O)CN1CCCC1c1csc(Nc2cnccn2)n1 (centres undefined) | -11.2
16 | O=c1oc2ccccc2n1CCN(CC1CCOC1)C1CC1 (centres undefined) | 4.78
17 | O[C@@H]1CN(Cc2cc(Cl)cc3cccnc23)C[C@@H]1O | 0.342
18 | CC(C)c1nnc2n1CC(CNC/C=C/c1ccccc1)CC2 (centres undefined) | 3.76
19 | COCCN1CCN(CC2CCCCO2)CC1 (centres undefined) | 6.29
20 | N#Cc1cccnc1NCc1cccnc1N1CCCCC1 | -48.3
21 | CCCC(=O)NCc1cccc(C(=O)OC)c1 | 5.99

Row | SMILES | cytotoxicity at 10 µM [%]
22 | O=C(NCCc1nnc[nH]1)Nc1cccc(SC(F)F)c1 | -42.4
23 | Cc1nc(C)c(S(=O)(=O)NC(=O)c2sccc2C)s1 | 0.25
24 | COCc1nc(CNc2cc(C)on2)cs1 | 4.05
25 | CCOc1cccc(C(=O)N(CCC#N)Cc2ccccn2)c1 | 5.42
26 | CCC(CNC(=O)c1ccco1)N1CCc2ccccc2C1 (centres undefined) | 18.3
27 | CN(Cc1ccc(C#N)cc1)C(=O)c1ccnc(OC2CCC2)c1 | 7.59
28 | COc1c(CNCc2cccnc2N2CCN(C)CC2)c(C)nn1C | -134
29 | COc1cccc(C2CCCN2Cc2nnnn2C2CC2)c1 (centres undefined) | 4.17
30 | CCNC(=O)N1CCC(NC(=O)NCCc2ccc(C)cc2C)C1 (centres undefined) | -44.6
31 | Cc1cc(NC(=O)CN(CC(C)O)c2ccccc2)on1 (centres undefined) | -2.15
32 | Cc1ccc(OCC(C)NS(=O)(=O)N(C)C)cc1 (centres undefined) | 8.81
33 | CS(=O)(=O)NCCN(CCCO)C1CCc2ccccc21 (centres undefined) | 3.09
34 | COc1ccc(-c2noc(C(CC(C)C)N3CCCCC3=O)n2)cn1 (centres undefined) | -54.2
35 | N#CCSCCCN1CCC(C(=O)N2CCCCCC2)CC1 | 5.37
36 | O=C(CN1CCC(C(=O)c2cc(F)ccc2F)CC1)NC1CCCC1 | 4.93
37 | CCOC1CCC2(CCN(C(=O)c3c[nH]cn3)CC2)c2ccccc21 (centres undefined) | 7.5
38 | Cc1noc([C@H]2CC[C@@H]3[C@@H](CCN3c3ncccn3)O2)n1 | 3.06
39 | CCN(CC)C(=O)[C@@H]1C[C@@H](NC(=O)c2ccn(C(C)(C)C)c2)CN1C | -4.12
40 | Cc1cccc(=O)n1CCC(=O)N1CC[C@](C)(O)[C@H](C)C1 | 2.81
41 | CNS(=O)(=O)c1ccc(CN2CCCC2c2ccc(F)cc2)cc1 (centres undefined) | 11.6
42 | Clc1cc(N2CCC(N3CCCC3)CC2)nc2[nH]ccc12 | -0.77

Row | SMILES | cytotoxicity at 10 µM [%]
43 | COc1ccc(-c2cn(CCn3c(C)cc(C)nc3=O)nn2)cn1 | 6.05
44 | CC(C)=CCN1CCN(CCCc2ccccc2)[C@H]2CS(=O)(=O)C[C@H]21 | -1.06
45 | COc1cc(-c2nccn2C(C)CCn2cccn2)cc2c1OCO2 (centres undefined) | 0.562
46 | CN(Cc1ccccc1)c1ncccc1CNC1CCSCC1 | -2.84
47 | CN(Cc1csc(-c2cccs2)n1)CC(O)CO (centres undefined) | -0.712
48 | CCSCCNc1nc(-c2ccccn2)nc2c1c(C)nn2C | 6.35
49 | CC(C)Cc1noc(CN(C)C(=O)CCNC(=O)c2ccccc2F)n1 | -9.22
50 | COc1ccc(-c2ccncc2)cc1CNC1CCCC1 | -47.7
51 | C/C=C(\C)CN1C[C@@H](NC(=O)c2ccc(F)c(F)c2)C[C@H]1C(=O)NCC | 14
52 | CCC[C@@H]1CN(C(=O)c2cc3ccccc3cc2O)C[C@H]1N(C)C | -10.2
53 | CCc1ccccc1OCCNCCc1c[nH]cn1 | 4.69
54 | Cc1cc(C)n(CC(=O)N2Cc3cnc(C(C)(C)C)nc3C2)n1 | 3.1
55 | CN1CCCC1CCn1ccnc1-c1nc(-c2ccccc2)no1 (centres undefined) | -5.35
56 | Cc1cc(-c2nn(C)c(Cl)c2CN2Cc3ccccc3C(O)C2)no1 (centres undefined) | 4.1
57 | CCNC(=O)c1ccnc(NCC2COc3cc(OC)ccc3C2)c1 (centres undefined) | 0.145
58 | CN1CCC(Oc2ccc(NC(=O)c3ccccc3Br)cc2)CC1 | -15.6
59 | CCc1ccc(C2NCCc3cc4c(cc32)OCCO4)cc1 (centres undefined) | -6.63
60 | Cc1cncc(C2CCCN(C(=O)c3scnc3C)C2)n1 (centres undefined) | -2.19
61 | Cc1ccc(NC2CCN(C(=O)c3ccc(C)o3)CC2)nn1 | -4.69
62 | Cc1ccc(C(=O)NCCCNc2ccc(C(F)(F)F)cn2)cc1 | -2.34
63 | CCCOCC(=O)NS(=O)(=O)c1ccc2c(c1)OCCCO2 | -5.67

Row | SMILES | cytotoxicity at 10 µM [%]
64 | CN1CCOC(CNC(=O)CCCOc2ccccc2F)C1 (centres undefined) | -3.15
65 | CC(C)c1nnc2n1CCN(Cc1csc(CC(=O)N(C)C)n1)C2 | -15.9
66 | Cc1nc(C)n(CC2CCCN2CCc2cccs2)n1 (centres undefined) | -3.51
67 | CC(C)Oc1ncccc1CNC(=O)N1CCC1c1ccccc1 (centres undefined) | -4.92
68 | CCCOc1ccc(CNC2CCCc3c2cnn3CC)cc1OC (centres undefined) | -10.8
69 | CN(CCCNC(=O)N1CCCC1c1ccsc1)c1ccccn1 (centres undefined) | -4.53
70 | COc1ccccc1C(=O)NC(C)CC(=O)O (centres undefined) | -2.43
71 | Cc1nc(C2CCCN(C(=O)c3cccc(S(C)(=O)=O)c3)C2)no1 (centres undefined) | -2.33
72 | c1cc(CN2CCCC(c3noc(C4CC4)n3)C2)no1 (centres undefined) | -7.57
73 | Clc1ccc(-n2cc(CNC3CCc4ncnn4C3)cn2)cc1 (centres undefined) | 0.77
74 | CNc1cc2c(nn1)CCN(C(=O)c1ccoc1)C2 | 4.6
75 | CCNC(=O)[C@@H]1CCCN1[C@@H](C(=O)NC)C1CC1 | -2.39
76 | CCN1C(=O)CCCC12CCCN(C(=O)c1ccncc1F)C2 (centres undefined) | -3.27
77 | O=C(c1ccco1)N1CC2(CCNCC2)c2cc(Cl)ccc21 | 0.199
78 | COc1ccc2c(c1)C1(CCN(Cc3nccs3)CC1)N(C)CC2 | -148
79 | COc1cc2cc(C)c(SCCN3CCCCC3)nc2cc1OC | -0.883
80 | CCc1cnc(N2CC[C@H]3[C@@H]2CCC(=O)N3CC2CCOCC2)nc1 | 4.28
81 | O=C1NCC[C@]12CN(Cc1ccncc1)C[C@H]2c1ccccc1 | -147
82 | COCCN1CCC2(CC1)CN(C(=O)c1ccco1)CCO2 | -1.27
83 | COCC1CN(C(=O)COc2ccccc2)Cc2ncn(C)c21 (centres undefined) | 0.104
84 | Nc1nc2cn(C3CCCC3)c(=O)c-2c[nH]1 | -14.5
